Data: ChEMBL document CHEMBL1150415 (J Med Chem, 2008)
Activity calls are given as the source filed them. The rule behind the calls is not given here.

Columns and labels:
MC9 [1] = assay: Inhibition of PGF2apha production in arachidonic acid-stimulated mouse MC9 cells; format: functional, cell-based
MC9 [2] = assay: Inhibition of PGF2alpha production in mouse MC9 cells; format: functional, cell-based
Rattus norvegicus [3] = assay: Inhibition of carrageenan-induced paw edema in Sprague-Dawley rat administered 2 hrs before carrageenan challenge at 10 mg/kg, po; settings: read-out: INH
Blood = assay: Inhibition of TXB2 production in Sprague-Dawley rat whole blood; format: functional, tissue-based
Method in brief: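 Rat whole blood stimulated with calcium ionophore A23187 at 5 µM, with thromboxane B2 measured. Each run gives the mean of triplicate assays, and values come from at least two runs.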

[4] = Inhibition of cytosolic phospholipase A2alpha by GLU micelle assay
Method in brief: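 Micellar assay with 7-hydroxycoumarinyl-γ-linolenate (GLU) substrate, presenting inhibitor and substrate to the enzyme in high-lipid micelles. Each run gives the mean of duplicate assays, and values come from at least two runs.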

[5] = Plasma clearance in Sprague-Dawley rat at 2 mg/kg, iv; format: ADME, organism-based; parameters: dose 2 mg/kg, route intravenous
MC9 [6] = assay: Inhibition of LTB4 production in mouse MC9 cells; format: functional, cell-based
MC9 [7] = assay: Inhibition of leukotrienes production in mouse MC9 cells; format: functional, cell-based
Method in brief: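 Murine MC-9 mast cells stimulated through the IgE receptor to release arachidonic acid. Leukotriene production (5-LO pathway) was quantified.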

[8] = Plasma concentration in adjuvant-induced arthritis Lewis rat model at 5 mg/kg, po after 4 hrs; format: ADME, organism-based; parameters: dose 5 mg/kg, route oral
Rattus norvegicus [9] = assay: Inhibition of PGE2 production in carrageenan-stimulated rat air pouch model at 2 mg/kg, ip after 6 hrs; format: functional; settings: route intraperitoneal
Method in brief: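 Rats given an intraperitoneal dose. Carrageenan was injected into a preformed air pouch, contents were collected 6 h later, and PGE2 was quantified.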

[10] = Plasma concentration in adjuvant-induced arthritis Lewis rat model at 5 mg/kg, po after 16 hrs; format: ADME, organism-based; parameters: dose 5 mg/kg, route oral
Rattus norvegicus [11] = assay: Inhibition of carrageenan-induced paw edema in Sprague-Dawley rat administered 2 hrs before carrageenan challenge at 25 mg/kg, po; format: functional
Rattus norvegicus [12] = assay: Reduction in synovitis damage in Freund's adjuvant-induced arthritis Lewis rat model at 5 mg/kg, po for 11 days; format: functional, organism-based; parameters: dose 5 mg/kg
Method in brief: (§1)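 Arthritis was induced in Lewis rats by intradermal complete Freund's adjuvant at the base of the tail. Oral treatment began on day 8, when mean clinical joint scores were 12, and continued for 11 days. Tarsal joints were taken at necropsy and lesions were scored histologically in blinded fashion.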

Rattus norvegicus [13] = assay: Reduction in cartilage damage in Freund's adjuvant-induced arthritis Lewis rat model at 5 mg/kg, po for 11 days; format: functional, organism-based; parameters: dose 5 mg/kg; method in brief: as §1

IC50 (Blood) | IC50 [4] | SMILES | other results
 | 110 nM | O=C(O)c1ccc(OCCc2c(CCNS(=O)(=O)Cc3ccccc3)n(C(c3ccccc3)c3ccccc3)c3ccc(Cl)cc23)cc1 | 
70 nM | 190 nM | O=C(O)CCc1ccc(OCCc2c(CCNS(=O)(=O)Cc3ccccc3)n(C(c3ccccc3)c3ccccc3)c3ccc(Cl)cc23)cc1 | 
> 10000 nM | 7000 nM | O=C(O)COc1ccc(Cc2c(CCNS(=O)(=O)Cc3ccccc3)n(C(c3ccccc3)c3ccccc3)c3ccc(Cl)cc23)cc1 | 
20 nM | 70 nM | O=C(O)CCc1ccc(S(=O)(=O)CCc2c(CCNS(=O)(=O)Cc3c(F)cccc3F)n(C(c3ccccc3)c3ccccc3)c3ccc(Cl)cc23)cc1 | 
20 nM | 10 nM | O=C(O)CCc1ccc(S(=O)(=O)CCc2c(CCNS(=O)(=O)Cc3ccccc3Cl)n(C(c3ccccc3)c3ccccc3)c3ccc(Cl)cc23)cc1 | clearance [5]: 63 mL/min/kg
70 nM | 60 nM | N#Cc1ccccc1CS(=O)(=O)NCCc1c(CCOc2ccc(C(=O)O)cc2)c2cc(Cl)ccc2n1C(c1ccccc1)c1ccccc1 | 
20 nM | 30 nM | Cc1ccccc1CS(=O)(=O)NCCc1c(CCCc2ccc(C(=O)O)cc2)c2cc(Cl)ccc2n1C(c1ccccc1)c1ccccc1 | clearance [5]: 6 mL/min/kg
400 nM | 680 nM | O=C(O)c1ccc(NCCc2c(CCNS(=O)(=O)Cc3ccccc3)n(C(c3ccccc3)c3ccccc3)c3ccc(Cl)cc23)cc1 | 
70 nM | 70 nM | O=C(O)c1ccc(CCCc2c(CCNS(=O)(=O)Cc3ccccc3)n(C(c3ccccc3)c3ccccc3)c3ccc(Cl)cc23)cc1 | 
360 nM | 220 nM | O=C(O)c1ccc(OCCc2c(CCNS(=O)(=O)Cc3cccnc3)n(C(c3ccccc3)c3ccccc3)c3ccc(Cl)cc23)cc1 | 
30 nM | 85 nM | O=C(O)c1ccc(OCCc2c(CCNS(=O)(=O)Cc3ccccc3[N+](=O)[O-])n(C(c3ccccc3)c3ccccc3)c3ccc(Cl)cc23)cc1 | 
70 nM | 4 nM | Cc1cccc(C)c1CS(=O)(=O)NCCc1c(CCS(=O)(=O)c2ccc(C(=O)O)cc2)c2cc(Cl)ccc2n1C(c1ccccc1)c1ccccc1 | clearance [5]: 25 mL/min/kg

More lines, now with the values behind:

SMILES | IC50 (Blood) | IC50 [4] | other results
COc1ccc2cc([C@H](C)C(=O)O)ccc2c1 [NAPROXEN] |  |  | IC50 (MC9 [1]): 330 nM; IC50 (MC9 [2]): 200 nM; inhibition in vivo at 10 mg/kg (Rattus norvegicus [3]): 50%
O=C(O)c1ccc(OCCc2c(CCNS(=O)(=O)Cc3ccccc3Cl)n(C(c3ccccc3)c3ccccc3)c3ccc(Cl)cc23)cc1 | 50 nM | 50 nM | 
O=C(O)c1ccc(S(=O)(=O)CCc2c(CCNS(=O)(=O)Cc3ccccc3Cl)n(C(c3ccccc3)c3ccccc3)c3ccc(Cl)cc23)cc1 | 60 nM | 10 nM | 
O=C(O)c1ccc(OCCc2c(CCNS(=O)(=O)Cc3ccc4ccccc4c3)n(C(c3ccccc3)c3ccccc3)c3ccc(Cl)cc23)cc1 | 140 nM | 230 nM | 
O=C(O)c1ccc(OCCc2c(CCNS(=O)(=O)Cc3cccc([N+](=O)[O-])c3)n(C(c3ccccc3)c3ccccc3)c3ccc(Cl)cc23)cc1 | 70 nM | 110 nM | 
O=C(O)CCc1ccc(Cc2c(CCNS(=O)(=O)Cc3ccccc3)n(C(c3ccccc3)c3ccccc3)c3ccc(Cl)cc23)cc1 | 900 nM | 2000 nM | 
N#Cc1ccc(CS(=O)(=O)NCCc2c(CCOc3ccc(C(=O)O)cc3)c3cc(Cl)ccc3n2C(c2ccccc2)c2ccccc2)cc1 | 150 nM | 260 nM | 
O=C(O)c1ccc(CCCc2c(CCNS(=O)(=O)Cc3ccccc3Cl)n(C(c3ccccc3)c3ccccc3)c3ccc(Cl)cc23)cc1 | 30 nM | 20 nM | clearance [5]: 7 mL/min/kg
O=C(O)c1ccc(S(=O)(=O)CCc2c(CCNS(=O)(=O)Cc3c(F)cccc3F)n(C(c3ccccc3)c3ccccc3)c3ccc(Cl)cc23)cc1 | 150 nM | 20 nM | clearance [5]: 186 mL/min/kg
O=C(O)CCc1ccc(S(=O)(=O)CCc2c(CCNS(=O)(=O)Cc3ccccc3)n(C(c3ccccc3)c3ccccc3)c3ccc(Cl)cc23)cc1 | 20 nM | 30 nM | clearance [5]: 150 mL/min/kg
O=C(O)c1ccc(OCCc2c(CCNS(=O)(=O)Cc3ccncc3)n(C(c3ccccc3)c3ccccc3)c3ccc(Cl)cc23)cc1 | 340 nM | 180 nM | 
O=C(O)CCc1ccc(S(=O)(=O)CCc2c(CCNS(=O)(=O)Cc3ccc(Cl)c(Cl)c3)n(C(c3ccccc3)c3ccccc3)c3ccc(Cl)cc23)cc1 | 40 nM | 40 nM | clearance [5]: 10 mL/min/kg
N#Cc1cccc(CS(=O)(=O)NCCc2c(CCOc3ccc(C(=O)O)cc3)c3cc(Cl)ccc3n2C(c2ccccc2)c2ccccc2)c1 | 160 nM | 300 nM | 
CC(c1cc2ccccc2s1)N(O)C(N)=O (configuration not stated) [ZILEUTON] |  |  | IC50 (MC9 [6]): 550 nM; Activity (MC9 [7]): Active
Cc1cccc(C)c1CS(=O)(=O)NCCc1c(CCOc2ccc(C(=O)O)cc2)c2cc(Cl)ccc2n1C(c1ccccc1)c1ccccc1 | 30 nM | 30 nM | clearance [5]: 13 mL/min/kg
O=C(O)c1ccc(OCCc2c(CCNS(=O)(=O)Cc3ccccn3)n(C(c3ccccc3)c3ccccc3)c3ccc(Cl)cc23)cc1 | 350 nM | 400 nM | 
Cc1ccccc1CS(=O)(=O)NCCc1c(CCOc2ccc(C(=O)O)cc2)c2cc(Cl)ccc2n1C(c1ccccc1)c1ccccc1 | 30 nM | 60 nM | 
CN(CCc1c(CCNS(=O)(=O)Cc2ccccc2)n(C(c2ccccc2)c2ccccc2)c2ccc(Cl)cc12)c1ccc(C(=O)O)cc1 | 1800 nM | 4300 nM | 
O=C(O)c1ccc(S(=O)(=O)CCc2c(CCNS(=O)(=O)Cc3ccccc3)n(C(c3ccccc3)c3ccccc3)c3ccc(Cl)cc23)cc1 | 80 nM | 20 nM | clearance [5]: 54 mL/min/kg
O=C(O)Cc1nc(CCCc2c(CCNS(=O)(=O)Cc3ccccc3)n(C(c3ccccc3)c3ccccc3)c3ccc(Cl)cc23)no1 |  | > 20000 nM | 
O=C(O)c1ccc(Cc2c(CCNS(=O)(=O)Cc3ccccc3)n(C(c3ccccc3)c3ccccc3)c3ccc(Cl)cc23)cc1 | > 10000 nM | 33000 nM | 
O=C(O)c1ccc(OCCc2c(CCNS(=O)(=O)Cc3c(F)cccc3F)n(C(c3ccccc3)c3ccccc3)c3ccc(Cl)cc23)cc1 | 80 nM | 180 nM | clearance [5]: 32 mL/min/kg
Cc1ccc(-c2cc(C(F)(F)F)nn2-c2ccc(S(N)(=O)=O)cc2)cc1 [CELECOXIB] |  |  | IC50 (MC9 [1]): 300 nM; concentration at 4 h [8]: 1130 ng/mL; inhibition in vivo at 2 mg/kg (Rattus norvegicus [9]): 90%; concentration at 16 h [10]: 129 ng/mL; inhibition in vivo at 25 mg/kg (Rattus norvegicus [11]): 37%; IC50 (MC9 [2]): 400 nM; Activity (Rattus norvegicus [12]): Active; Activity (Rattus norvegicus [13]): Active
O=C(O)c1ccc(OCCc2c(CCNS(=O)(=O)Cc3ccc([N+](=O)[O-])cc3)n(C(c3ccccc3)c3ccccc3)c3ccc(Cl)cc23)cc1 | 90 nM | 160 nM | 
O=C(O)c1ccc(CCCc2c(CCNS(=O)(=O)Cc3c(F)cccc3F)n(C(c3ccccc3)c3ccccc3)c3ccc(Cl)cc23)cc1 | 360 nM | 60 nM | 
O=C(O)c1ccc(S(=O)(=O)CCc2c(CCNS(=O)(=O)Cc3ccc(Cl)c(Cl)c3)n(C(c3ccccc3)c3ccccc3)c3ccc(Cl)cc23)cc1 | 150 nM | 20 nM | clearance [5]: 19 mL/min/kg
